We go through 22 compounds from ChEMBL document CHEMBL4400554, “Ketamine esters and amides as short-acting anaesthetics: Structure-activity relationships for the side-chain” (Bioorg Med Chem, 2019).

Test [1] has as its target Glutamate NMDA receptor. Put plainly: Displacement of [3H] MK-801 from NMDA glutamate ion channel in Wistar rat brain membranes (minus cerebellum) after 3 hrs by scintillation counting analysis. It counts as cell membranes. In short, it runs like this:
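Radioligand binding in Wistar rat brain (minus cerebellum) preparations with MK-801 as ligand.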

Test [2] has as its system Rattus norvegicus. Put plainly: Short-acting anaesthetic activity in Sprague-Dawley rat assessed as time for return of righting reflex after infusion stopped at 20 mg/kg/min followed by dose reduction to 6.7 mg/kg/min dosed via infusion. The test is classed as functional. In short, it runs like this:
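Rats (230 to 320g) given tail-vein infusion of drug at 10mg/ml, 20 mg/kg/min until LORR and PWR=1, then 6.7 mg/kg/min titrated up-and-down to hold dorsal recumbency and PWR=1 to 10 min before stopping. Time from cessation to return of righting reflex recorded. Three rats per study, ketamine as own control, randomised order, ≥4 h recovery.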

The subject of test [3] is Rattus norvegicus. Put plainly: Analgesic activity in Sprague-Dawley rat assessed as minimal dose for loss of pedal withdrawal reflex at 20 mg/kg/min followed by dose reduction to 6.7 mg/kg/min dosed via infusion. It counts as functional. The conditions noted are these: read-out: MED. Put shortly: (§1)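 Rats (230 to 320g) restrained; drug at 10mg/ml infused via marginal tail vein cannula by syringe driver at 20 mg/kg/min until loss of righting reflex and PWR=1. Rate then cut to 6.7 mg/kg/min and titrated up-and-down for 10 min. PWR scored each minute by 1 s firm digital pressure on forepaw. Three rats per study, ketamine as within-group control, randomised order, ≥4 h between runs.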

Test [4] deals with Rattus norvegicus. Kind of test: Short-acting anaesthetic activity in Sprague-Dawley rat assessed as dose causing loss of righting reflex at 20 mg/kg/min followed by dose reduction to 6.7 mg/kg/min dosed via infusion. The test is classed as functional. In short, it runs like this:
as §1

Test [5] has as its target Glutamate [NMDA] receptor. Put plainly: Binding affinity to NMDA receptor (unknown origin). It counts as protein-complex assay, Homo sapiens. Put shortly: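 Radioligand binding on Wistar rat brain (minus cerebellum) preparations, MK-801 as ligand, in 5 mM Tris-acetate buffer pH 7.4, 3 h at 25°C; IC50 in µM.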

`CNC(=O)CCNC1(c2ccccc2Cl)CCCCC1=O` (stereo not drawn) gave an IC50 in test [1] of 73 µM. Besides, the Time in test [2] is reported as 85 s. The minimal effective dose in test [3] was > 200 mg/kg. Further, the EC in test [4] turned out to be 58 mg/kg.
For the compound `COCCOC(=O)CCCCNC1(c2ccccc2Cl)CCCCC1=O` (stereo not drawn), the IC50 in test [1] was 19 µM. In addition, the minimal effective dose in test [3] is > 200 mg/kg. In addition, the EC in test [4] was >200 mg/kg.
`CNC1(c2ccccc2Cl)CCCCC1=O` (stereo not drawn) [KETAMINE]: in test [1], the IC50 was found to be 0.7 µM. The Time in test [2] came out at 1075 s. Further, the minimal effective dose in test [3] amounted to 28 mg/kg. Also, in test [5], the Ki stood at 1.9 µM. Besides, in test [4], the EC was determined as 23 mg/kg.
As for `CC(C)OC(=O)CNC1(c2ccccc2Cl)CCCCC1=O` (stereo not drawn), the IC50 in test [1] is 45 µM. Also, the minimal effective dose in test [3] was > 200 mg/kg. Also, the EC in test [4] is >200 mg/kg.
In test [1], `O=C1CCCCC1(NCCCN1CCCCC1)c1ccccc1Cl` (stereo not drawn) showed an IC50 of 41 µM. In addition, the Time in test [2] came out at 556 s. The minimal effective dose in test [3] came out at 130 mg/kg. Besides, in test [4], the EC worked out at 67 mg/kg.
On to `CN(C)C(=O)CCCCNC1(c2ccccc2Cl)CCCCC1=O` (stereo not drawn), for which the IC50 in test [1] is > 1000 µM. Also, the minimal effective dose in test [3] was > 200 mg/kg. In addition, the EC in test [4] is >200 mg/kg.
`O=C(CCNC1(c2ccccc2Cl)CCCCC1=O)Oc1ccccc1` (stereo not drawn): in test [1], the IC50 was determined as 73 µM. Besides, the minimal effective dose in test [3] was > 200 mg/kg. Also, in test [4], the EC is >200 mg/kg.
In test [1], `NC(=O)CCNC1(c2ccccc2Cl)CCCCC1=O` (stereo not drawn) displayed an IC50 of 500 µM. For the same compound, in test [3], the minimal effective dose was > 200 mg/kg. The EC in test [4] is >200 mg/kg.
For `COC(=O)CCCCCCNC1(c2ccccc2Cl)CCCCC1=O` (stereo not drawn), in that order: 51 µM, > 200 mg/kg and >200 mg/kg.
`COC(=O)CCCCNC1(c2ccccc2Cl)CCCCC1=O` (stereo not drawn) yielded an IC50 in test [1] of 3 µM. Also, in test [2], the Time was 99 s. In test [3], the minimal effective dose was found to be 44 mg/kg. In addition, the EC in test [4] is 34 mg/kg.
In test [1], `COC(=O)COCCNC1(c2ccccc2Cl)CCCCC1=O` (stereo not drawn) had an IC50 of 13 µM. Moreover, the minimal effective dose in test [3] was > 200 mg/kg. Besides, the EC in test [4] is >200 mg/kg.
For `CCOC(=O)C(C)CCCNC1(c2ccccc2Cl)CCCCC1=O` (stereo not drawn), the IC50 in test [1] worked out at 107 µM. In addition, the Time in test [2] was determined as 260 s. Besides, the minimal effective dose in test [3] was determined as 55 mg/kg. In test [4], the EC came to 50 mg/kg.
The like results for `CC(C)NC(=O)CCNC1(c2ccccc2Cl)CCCCC1=O` (stereo not drawn) were, in that order, 58 µM, 82 s, > 200 mg/kg and 82 mg/kg.
For `CCS(=O)(=O)CCNC1(c2ccccc2Cl)CCCCC1=O` (stereo not drawn), in test [1], the IC50 was > 1000 µM. In test [3], the minimal effective dose was > 200 mg/kg. Also, in test [4], the EC is >200 mg/kg.
Turning to `CC(C)OC(=O)CCNC1(c2ccccc2Cl)CCCCC1=O` (stereo not drawn), in test [1], the IC50 came out at 134 µM. Moreover, the Time in test [2] was determined as 83 s. Also, the minimal effective dose in test [3] came to 37 mg/kg. Moreover, the EC in test [4] was 33 mg/kg.
For the compound `CN(C)C(=O)CCNC1(c2ccccc2Cl)CCCCC1=O` (stereo not drawn), the IC50 in test [1] came out at 416 µM. Moreover, the Time in test [2] came to 623 s. For the same compound, the minimal effective dose in test [3] was determined as 113 mg/kg. Also, the EC in test [4] is 110 mg/kg.
The like results for `COC(=O)C(C)(C)CCCNC1(c2ccccc2Cl)CCCCC1=O` (stereo not drawn) were, in that order, 125 µM, 580 s, > 200 mg/kg and 52 mg/kg.
The compound `COC(=O)CNC1(c2ccccc2Cl)CCCCC1=O` (stereo not drawn) yielded an IC50 in test [1] of 308 µM. Moreover, the minimal effective dose in test [3] was > 200 mg/kg. The EC in test [4] was >200 mg/kg.
As to `CNC(=O)CCCCNC1(c2ccccc2Cl)CCCCC1=O` (stereo not drawn), the IC50 in test [1] was found to be 77 µM. Besides, the Time in test [2] turned out to be 125 s. The minimal effective dose in test [3] was > 200 mg/kg. Moreover, in test [4], the EC worked out at 83 mg/kg.
The compound `CCOC(=O)CCOCCNC1(c2ccccc2Cl)CCCCC1=O` (stereo not drawn) showed an IC50 in test [1] of 87 µM. In test [3], the minimal effective dose was > 200 mg/kg. In addition, the EC in test [4] was >200 mg/kg.
On to `CCNC(=O)CCNC1(c2ccccc2Cl)CCCCC1=O` (stereo not drawn), for which the IC50 in test [1] was found to be 935 µM. Also, the Time in test [2] came to 237 s. In test [3], the minimal effective dose stood at 139 mg/kg. For the same compound, the EC in test [4] came to 112 mg/kg.
`COC(=O)CCCCCNC1(c2ccccc2Cl)CCCCC1=O` (stereo not drawn) registered a 50% inhibitory concentration (IC50) in test [1] of 44 µM. Besides, the minimal effective dose in test [3] is > 200 mg/kg. The EC in test [4] was >200 mg/kg.

Broadly, the IC50 is the concentration that inhibits the measured activity by half. Lower therefore signals higher potency. A word on the Ki: it is a dissociation constant, usually derived from enzyme kinetics or from competition with a known ligand.
